40 molecules from PubChem BioAssay can be followed below.

Values joined by “and” are separate entries in the source; they are usually repeats but may differ in a detail not shown here. Equal entries are not always repeated. A number with no mark means an inactive call.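 Rule for the calls, unless noted: active = viability at or below 30% in both replicate assays; inconclusive = viability at or below 30% in just one of the two assays; inactive = the rest.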

One assay can be described thus: SK-BR-3 cell growth inhibitors, pilot screen, 24 h, human (AID 572;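 active = viability at or below 10% of carrier control in both of two separate runs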;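 note: compound exposure lasted between 18 and 24 h rather than exactly 24 h; 100% = carrier-treated control wells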). The conditions noted are these: SK-BR-3 viability, CellTiter-Glo luminescence, at 10 µM, stronger effect = lower value. Background: In ATP-based viability assays light output follows the ATP content of the culture.
A word on the viability: it is a read-out of living cells in per cent, often relative to untreated cells. Turning to `O=C1CCCN1CCCNc1ncnc2c1[nH]c1ccc(Cl)cc12`, the viability is 89%.
The same measure, in the same setting: to `C=CCNS(=O)(=O)c1ccc2nsnc2c1` belongs 102%; to `O=C(O)c1oc2ccccc2c1-n1cccc1`, 102%; to `COCCn1c(SCc2csc(-c3ccccc3)n2)nc2ccccc21`, 94%.
The same measure, in the same setting: as for `Nc1nc2ccccc2n1C(=O)CCc1ccccc1`, the figure is 102%; as for `Cc1cccc2cc(CN(CCN3CCCC3)C(=O)NC3CCCCC3)c(=O)[nH]c12`, 83%; as for `Cc1ccc(-c2noc(CCC(=O)NCCc3ccccc3Cl)n2)cc1`, 77.5%.
On the same count and under the same terms, to `COc1ccc2c(c1OC)C(=O)OC2C1c2c(cc3c(c2OC)OCO3)CCN1C` (stereo not given) belongs 89% and 83%; to `CCOC(=O)CNC(=O)Nc1nnc(-c2ccc(OCC)cc2)o1`, 99%.
Take `C/C(N)=C(/C#N)C(=O)COC(=O)CCSc1ccccc1`: the viability was 97.5%.
Same read-out and setting: to `CCOC(=O)C1=C(C)NC(C)=C(C(=O)OCC)C1C(=O)OC1CCOC1=O` (stereo not given) belongs 104%; to `CCC1(NC(C)=O)CC2CC1CC2NC(C)=O` (stereo not given), 94.5%.
As for `CC(C)COc1nc2ccccc2nc1C(C#N)C(=O)NC1CCCCC1` (stereo not given), the viability was 99%.
For the molecule `CCc1cc(C(=O)OC)c(NC(=O)CCC(=O)O)s1`, the viability was 96.5%.
Same read-out and setting: as for `Cc1cccc2cc(CN(CCCO)C(=O)Nc3ccc(Cl)cc3)c(=O)[nH]c12`, the figure is 74%; as for `O=C(CCN1CCN(C(=O)c2ccco2)CC1)Nc1ccc(F)cc1`, 97.5%.
The same measure, in the same setting: as for `CCC(=NC(C)c1ccccc1)c1c(O)n(C)c(=O)n(C)c1=O` (stereo not given), the figure is 94%; as for `O=C(O)CCCCCNc1nc(=S)[nH]c2ccccc12`, 107%.
Same read-out and setting: as for `CCOC(=O)N1CCN(C(=O)c2ccc3nc4cc(Cl)ccc4c(=O)n3c2)CC1`, the figure is 91%; as for `COc1ccc(OC)c(C(=O)CSc2nnc(-c3ccc(OC)c(OC)c3)o2)c1`, 104%.
With `C[C@H](NC(=O)NCc1cccs1)C(=O)O`, the viability is 104%.
Same read-out and setting: as for `CC1CCN(CC(O)COC2CCC(C(C)(C)C)CC2)CC1` (stereo not given), the figure is 82%; as for `Cc1cccc(N2CCN(C(=O)Cn3ccc4ccccc4c3=O)CC2)c1C`, 90.5%; as for `Cc1cc(NC(=O)CCC(=O)N(c2cccnc2)C(C(=O)NC2CCCC2)c2ccccc2F)no1` (stereo not given), 99%.
On the same count and under the same terms, as for `Cc1ccc(NC(=O)CCC(=O)O)cc1F`, the figure is 106%; as for `CC1C=CC(C)C(C(=O)O)C1C(=O)O` (stereo not given), 103%; as for `Cc1ccc(-c2nnn(CC(=O)N(CC3CCCO3)C(C(=O)NC(C)(C)C)c3ccc(F)cc3)n2)o1` (stereo not given), 106%.
Still for that read-out and setting: as for `CN(C)C(=O)c1ccc(COc2ccccc2Br)o1`, the figure is 110%.
Take `CCOC(=O)C1C2C=CC3(CN(c4cccc(Cl)c4)C(=O)C13)O2` (stereo not given): the viability is 86%.
Same read-out and setting: to `O=C(NCCC1=CCCCC1)C1CCN(C(=O)Nc2ccccc2)CC1` belongs 106%; to `CCOC(=O)C1CCN(c2c(N(C)Cc3ccco3)c(=O)c2=O)CC1`, 78%.
For `CCN(CC)CCn1c2ccccc2c2nc(C)sc21`, the viability is 113%.
In the case of `COc1cc(C(=O)OCC(=O)N(C)Cc2ccccc2)cc(OC)c1OC`, the viability was 106%.
On to `COc1ccc(C)cc1NC(=O)COCC(=O)O`, for which the viability is 106%.
On the same count and under the same terms, as for `Cc1c(C(=O)O)sc2ncn(C)c(=O)c12`, the figure is 106%; as for `O=C(COC(=O)C1=COCCO1)Nc1ccccc1Oc1ccccc1`, 113%; as for `O=C(Nc1cccc2ccccc12)c1cnccn1`, 82%.
Regarding `CCOC(=O)c1cccnc1SCC(=O)NC(C)CC` (stereo not given), the viability is 92%.
The same measure, in the same setting: to `CCOc1nc2ccccc2nc1NS(=O)(=O)c1ccccc1` belongs 83%; to `Cc1cc(N2C(=O)C3C4C=CC(C4)C3C2=O)ccc1Br` (stereo not given), 107%.

The nature of another assay: HUVEC growth inhibition – cell-based, human, primary screen (AID 575).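 Note: 100% = median of untreated cell wells with 0.1% DMSO on each plate.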 The conditions noted are these: HUVEC proliferation, CellTiter-Glo luminescence, 72 h; at 10 µM; stronger effect = lower value. The gist of the method: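 material = primary HUVEC, no more than 12 passages | input = 1250 cells per well | controls = vehicle and MePR control wells | measured by = CTG luminescence | times = 72 h compound incubation | format = collagen-coated 384-well format | read-out = % viability vs DMSO wells | doses = single 10 µM dose, 0.1% DMSO, from 5x medium stock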
Turning to `O=C1CCCN1CCCNc1ncnc2c1[nH]c1ccc(Cl)cc12`, the viability is 85.3%.
For the molecule `C=CCNS(=O)(=O)c1ccc2nsnc2c1`, the viability is 87.8%.
As for `O=C(O)c1oc2ccccc2c1-n1cccc1`, the viability was 102%.
The same measure, in the same setting: to `COCCn1c(SCc2csc(-c3ccccc3)n2)nc2ccccc21` belongs 71.5%; to `Nc1nc2ccccc2n1C(=O)CCc1ccccc1`, 44.8%.
In the case of `Cc1cccc2cc(CN(CCN3CCCC3)C(=O)NC3CCCCC3)c(=O)[nH]c12`, the viability is 76.5%.
As to `Cc1ccc(-c2noc(CCC(=O)NCCc3ccccc3Cl)n2)cc1`, the viability is 103%.
Still for that read-out and setting: to `COc1ccc2c(c1OC)C(=O)OC2C1c2c(cc3c(c2OC)OCO3)CCN1C` (stereo not given) belongs 70.2% and 90.3%; to `CCOC(=O)CNC(=O)Nc1nnc(-c2ccc(OCC)cc2)o1`, 105%; to `C/C(N)=C(/C#N)C(=O)COC(=O)CCSc1ccccc1`, 84.4%.
Still for that read-out and setting: to `CCOC(=O)C1=C(C)NC(C)=C(C(=O)OCC)C1C(=O)OC1CCOC1=O` (stereo not given) belongs 87.5%; to `CCC1(NC(C)=O)CC2CC1CC2NC(C)=O` (stereo not given), 107%.
With `CC(C)COc1nc2ccccc2nc1C(C#N)C(=O)NC1CCCCC1` (stereo not given), the viability is 80%.
Same read-out and setting: as for `CCc1cc(C(=O)OC)c(NC(=O)CCC(=O)O)s1`, the figure is 87.6%; as for `Cc1cccc2cc(CN(CCCO)C(=O)Nc3ccc(Cl)cc3)c(=O)[nH]c12`, 67.9%; as for `O=C(CCN1CCN(C(=O)c2ccco2)CC1)Nc1ccc(F)cc1`, 99.8%.
Same read-out and setting: as for `CCC(=NC(C)c1ccccc1)c1c(O)n(C)c(=O)n(C)c1=O` (stereo not given), the figure is 72.8%.
In the case of `O=C(O)CCCCCNc1nc(=S)[nH]c2ccccc12`, the viability is 99.7%.
As for `CCOC(=O)N1CCN(C(=O)c2ccc3nc4cc(Cl)ccc4c(=O)n3c2)CC1`, the viability was 96%.
Regarding `COc1ccc(OC)c(C(=O)CSc2nnc(-c3ccc(OC)c(OC)c3)o2)c1`, the viability is 75.9%.
As for `C[C@H](NC(=O)NCc1cccs1)C(=O)O`, the viability is 111%.
Still for that read-out and setting: to `CC1CCN(CC(O)COC2CCC(C(C)(C)C)CC2)CC1` (stereo not given) belongs 73.8%; to `Cc1cccc(N2CCN(C(=O)Cn3ccc4ccccc4c3=O)CC2)c1C`, 94.1%.
Still for that read-out and setting: to `Cc1cc(NC(=O)CCC(=O)N(c2cccnc2)C(C(=O)NC2CCCC2)c2ccccc2F)no1` (stereo not given) belongs 99.4%; to `Cc1ccc(NC(=O)CCC(=O)O)cc1F`, 88.8%; to `CC1C=CC(C)C(C(=O)O)C1C(=O)O` (stereo not given), 97.6%.
Same read-out and setting: to `Cc1ccc(-c2nnn(CC(=O)N(CC3CCCO3)C(C(=O)NC(C)(C)C)c3ccc(F)cc3)n2)o1` (stereo not given) belongs 100%.
With `CN(C)C(=O)c1ccc(COc2ccccc2Br)o1`, the viability is 88.5%.
`CCOC(=O)C1C2C=CC3(CN(c4cccc(Cl)c4)C(=O)C13)O2` (stereo not given): the viability was 91.2%.
Still for that read-out and setting: to `O=C(NCCC1=CCCCC1)C1CCN(C(=O)Nc2ccccc2)CC1` belongs 91.3%; to `CCOC(=O)C1CCN(c2c(N(C)Cc3ccco3)c(=O)c2=O)CC1`, 93%; to `CCN(CC)CCn1c2ccccc2c2nc(C)sc21`, 104%.
Still for that read-out and setting: to `COc1cc(C(=O)OCC(=O)N(C)Cc2ccccc2)cc(OC)c1OC` belongs 103%; to `COc1ccc(C)cc1NC(=O)COCC(=O)O`, 92.4%; to `Cc1c(C(=O)O)sc2ncn(C)c(=O)c12`, 100%.
As to `O=C(COC(=O)C1=COCCO1)Nc1ccccc1Oc1ccccc1`, the viability is 97.8%.
Regarding `O=C(Nc1cccc2ccccc12)c1cnccn1`, the viability is 92.3%.
On the same count and under the same terms, as for `CCOC(=O)c1cccnc1SCC(=O)NC(C)CC` (stereo not given), the figure is 96.7%; as for `CCOc1nc2ccccc2nc1NS(=O)(=O)c1ccccc1`, 91.3%.
On the same count and under the same terms, as for `Cc1cc(N2C(=O)C3C4C=CC(C4)C3C2=O)ccc1Br` (stereo not given), the figure is 87.8%.
